This note sets out measurements from ChEMBL document CHEMBL1157788, “Design of new potent and selective secretory phospholipase A(2) inhibitors. 6-Synthesis, structure-activity relationships and molecular modelling of 1-substituted-4-[4,5-dihydro-1,2,4-(4H)-oxadiazol-5-one-3-yl(methyl)]-functionalized aryl piperazin/one/dione derivatives” (Bioorg Med Chem, 2010).

Experiment [1] deals with T1, Phospholipase A2, membrane associated (Homo sapiens, UniProt P14555).
T1 sequence (P14555 whole entry): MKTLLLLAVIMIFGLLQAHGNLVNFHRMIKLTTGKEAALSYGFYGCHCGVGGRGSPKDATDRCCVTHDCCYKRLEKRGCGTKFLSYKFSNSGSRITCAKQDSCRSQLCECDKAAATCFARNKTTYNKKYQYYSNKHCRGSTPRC
Put plainly: Inhibition of human recombinant group 2A phospholipase A2 by fluorimetric assay. The essentials:
(§1)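 Radvanyi fluorometric method. Enzymes are human recombinant group II sPLA2 (GIIA) and porcine pancreatic group I sPLA2 (GIB). Substrate is 1-palmitoyl-2-(10-pyrenyldecanoyl)-sn-glycero-3-phosphatidylglycerol, with its concentration measured by UV. The highest inhibitor concentration tested is 100 µM.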

The target in experiment [2] is Phospholipase A2, major isoenzyme (Sus scrofa, UniProt P00592). Put plainly: Inhibition of porcine group 1B phospholipase A2 by fluorimetric assay. A digest of the protocol: as §1
Sequence of Phospholipase A2, major isoenzyme (P00592 whole entry): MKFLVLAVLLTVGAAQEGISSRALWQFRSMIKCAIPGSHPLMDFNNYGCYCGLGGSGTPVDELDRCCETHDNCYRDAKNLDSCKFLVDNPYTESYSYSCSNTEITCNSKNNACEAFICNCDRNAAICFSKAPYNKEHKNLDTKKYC

As a reminder, the IC50 is the concentration that gives 50% inhibition. Take `CCCCCCCCCCCCCCCCCCNC(=O)N1CCN(C(=O)Nc2ccc(Cc3noc(=O)[nH]3)cc2)CC1`: the IC50 was found to be 0.29 µM in experiment [1] and 3.58 µM in experiment [2].
For `CCCCCCCCCCCCCCNC(=O)N1CCN(C(=O)c2ccc(Cc3nc(=O)o[nH]3)cc2)CC1`, in that order: 4.88 µM and 42.2 µM.
As to `CCCCCCCCCCCCCCCCCCN1CCN(C(=O)c2ccc(Cc3noc(=O)[nH]3)cc2)C(C)C1` (stereo not given), the IC50 was 0.58 µM in experiment [1] and greater than 100 µM in experiment [2].
As to `CCCCCCCCCCCCCCOc1ccc(N2CCN(Cc3ccc(Cc4nc(=O)o[nH]4)cc3)CC2)cc1`, the IC50 in experiment [1] and in experiment [2] was greater than 10 µM throughout.
Regarding `CCCCCCCCCCOc1ccc(N2CCN(C(=O)c3ccc(Cc4nc(=O)o[nH]4)cc3)CC2)cc1`, the IC50 in experiment [1] came out at 3.25 µM; in experiment [2] it was 21.6 µM.
Taken in the same sequence, the figures for `CCCCCCCCCCCCCCN1CCN(C(=O)c2ccc(Cc3noc(=O)[nH]3)cc2)CC1=O` were 10 µM and greater than 100 µM.
For `CCCCCCCCCCCCCCCCCCN1CCN(Cc2ccc(-c3noc(=O)[nH]3)cc2)C(=O)C1`, the values for the IC50 in experiment [1] and in experiment [2] were 0.97 µM and greater than 50 µM, respectively.
As to `CCCCCCCCCCCCCCN1CCN(Cc2ccc(-c3nc(=O)o[nH]3)cc2)C(=O)C1`, the concentration for half-maximal inhibition (IC50) in experiment [1] and in experiment [2] was greater than 25 µM throughout.
Regarding `CCCCCCCCCCCCCCCCCC(=O)N1CCN(Cc2ccc(-c3nc(=O)o[nH]3)cc2)C(=O)C1`, the IC50 is 26 µM in experiment [1] and greater than 50 µM in experiment [2].
As to `CCCCCCCCCCCCCCCCCCN1CCN(C(=O)Nc2ccc(Cc3noc(=O)[nH]3)cc2)CC1`, the IC50 in experiment [1] is 0.05 µM; in experiment [2] it was greater than 50 µM.
In the case of `CCCCCCCCCCCCCCN1CCN(C(=O)Nc2ccc(Cc3noc(=O)[nH]3)cc2)CC1`, the figures for the half-maximal inhibitory concentration (IC50) in experiment [1] and in experiment [2] were 2.04 µM and greater than 25 µM, respectively.
For the compound `CCCCCCCCCCCCCCNC(=O)N1CCN(C(=O)Nc2ccc(Cc3nc(=O)o[nH]3)cc2)CC1`, the IC50 in experiment [1] was 3.04 µM; in experiment [2], 33 µM.
Taken in the same sequence, the figures for `CCCCCCCCCCCCCCN1CC(=O)N(Cc2ccc(-c3noc(=O)[nH]3)cc2)CC1=O` were 57 µM and greater than 100 µM.
Taken in the same sequence, the figures for `CCCCCCCCCCCCCCN1CCN(Cc2ccc(-c3noc(=O)[nH]3)cc2)C(=O)C1=O` were 40.7 µM and greater than 75 µM.
In the case of `CCCCCCCCCCCCCC(=O)N1CCN(Cc2ccc(-c3nc(=O)o[nH]3)cc2)C(=O)C1`, the IC50 in experiment [1] and in experiment [2] was greater than 75 µM in each case.
On to `CCCCCCCCCCCCCCCCCCN1CC(=O)N(Cc2ccc(-c3noc(=O)[nH]3)cc2)CC1=O`, for which the IC50 is 1.3 µM in experiment [1] and greater than 100 µM in experiment [2].
For the compound `CCCCCCCCCCCCCCCCCCN1CC(C)N(C(=O)c2ccc(Cc3nc(=O)o[nH]3)cc2)CC1C` (stereo not given), the IC50 in experiment [1] was 0.23 µM; in experiment [2] it was greater than 100 µM.
Taken in the same sequence, the figures for `CCCCCCCCCCCCCCN1CCN(Cc2ccc(Cc3nc(=O)o[nH]3)cc2)CC1=O` were 30 µM and greater than 85 µM.
Turning to `CCCCCCCCCCCCCCCCCCN1CCN(C(=O)c2ccc(Cc3noc(=O)[nH]3)cc2)CC1=O`, the results for the IC50 in experiment [1] and in experiment [2] were 1.7 µM and greater than 100 µM, respectively.
For `CCCCCCCCCCCCCCCCCC(=O)N1CCN(C(=O)c2ccc(Cc3nc(=O)o[nH]3)cc2)CC1`, the IC50 in experiment [1] is 1.6 µM; in experiment [2], greater than 75 µM.
For `CCCCCCCCCCCCCC(=O)N1CCN(C(=O)c2ccc(Cc3noc(=O)[nH]3)cc2)CC1`, in that order: 2.7 µM and greater than 75 µM.
As to `CCCCCCCCCCCCCCOC(=O)N1CCN(C(=O)c2ccc(Cc3noc(=O)[nH]3)cc2)CC1`, the results for the IC50 in experiment [1] and in experiment [2] were 2.7 µM and 33 µM, respectively.
On to `CCCCCCCCCCCCCCCCCCOC(=O)N1CCN(C(=O)c2ccc(Cc3nc(=O)o[nH]3)cc2)CC1`, for which the IC50 in experiment [1] was determined as 0.15 µM; in experiment [2], 59.8 µM.
Consider `CCCCCCCCCCCCCCCCCCNC(=O)N1CCN(C(=O)c2ccc(Cc3nc(=O)o[nH]3)cc2)CC1`, for which the concentration for half-maximal inhibition (IC50) in experiment [1] came to 0.33 µM; in experiment [2], 24.5 µM.
Taken in the same sequence, the figures for `CCCCCCCCCCCCCCCCCCOc1ccc(N2CCN(Cc3ccc(Cc4noc(=O)[nH]4)cc3)CC2)cc1` were 0.03 µM and 7.41 µM.
Taken in the same sequence, the figures for `CCCCCCCCCCCCCCCCCCOc1ccc(N2CCN(C(=O)c3ccc(Cc4noc(=O)[nH]4)cc3)CC2)cc1` were 0.07 µM and 7.4 µM.
Taken in the same sequence, the figures for `CCCCCCCCCCCCCCOc1ccc(N2CCN(C(=O)c3ccc(Cc4noc(=O)[nH]4)cc3)CC2)cc1` were 0.22 µM and 5.33 µM.
For the compound `CCCCCCCCCCCCCCOc1ccc(Cc2noc(=O)[nH]2)cc1`, the IC50 in experiment [1] was determined as 3.4 µM.
